According to ChEMBL document CHEMBL4196108, “5-Aroylindoles Act as Selective Histone Deacetylase 6 Inhibitors Ameliorating Alzheimer's Disease Phenotypes” (J Med Chem, 2018):
Calls of active or inactive are those of the source. The rule behind the calls is not given here.

Columns and labels:
[1] = biological target: T1, Protein deacetylase HDAC6 (Homo sapiens) (UniProt Q9UBN7); assay: Inhibition of HDAC6 in human SH-SY5Y cells transfected with pCAX FLAG APP and pRK5-EGFP-Tau P301L plasmids assessed as increase in HSP90 acetylation at 1 uM after 24 hrs by coimmunoprecipitation analysis; format: cell-based
T1 sequence (whole entry): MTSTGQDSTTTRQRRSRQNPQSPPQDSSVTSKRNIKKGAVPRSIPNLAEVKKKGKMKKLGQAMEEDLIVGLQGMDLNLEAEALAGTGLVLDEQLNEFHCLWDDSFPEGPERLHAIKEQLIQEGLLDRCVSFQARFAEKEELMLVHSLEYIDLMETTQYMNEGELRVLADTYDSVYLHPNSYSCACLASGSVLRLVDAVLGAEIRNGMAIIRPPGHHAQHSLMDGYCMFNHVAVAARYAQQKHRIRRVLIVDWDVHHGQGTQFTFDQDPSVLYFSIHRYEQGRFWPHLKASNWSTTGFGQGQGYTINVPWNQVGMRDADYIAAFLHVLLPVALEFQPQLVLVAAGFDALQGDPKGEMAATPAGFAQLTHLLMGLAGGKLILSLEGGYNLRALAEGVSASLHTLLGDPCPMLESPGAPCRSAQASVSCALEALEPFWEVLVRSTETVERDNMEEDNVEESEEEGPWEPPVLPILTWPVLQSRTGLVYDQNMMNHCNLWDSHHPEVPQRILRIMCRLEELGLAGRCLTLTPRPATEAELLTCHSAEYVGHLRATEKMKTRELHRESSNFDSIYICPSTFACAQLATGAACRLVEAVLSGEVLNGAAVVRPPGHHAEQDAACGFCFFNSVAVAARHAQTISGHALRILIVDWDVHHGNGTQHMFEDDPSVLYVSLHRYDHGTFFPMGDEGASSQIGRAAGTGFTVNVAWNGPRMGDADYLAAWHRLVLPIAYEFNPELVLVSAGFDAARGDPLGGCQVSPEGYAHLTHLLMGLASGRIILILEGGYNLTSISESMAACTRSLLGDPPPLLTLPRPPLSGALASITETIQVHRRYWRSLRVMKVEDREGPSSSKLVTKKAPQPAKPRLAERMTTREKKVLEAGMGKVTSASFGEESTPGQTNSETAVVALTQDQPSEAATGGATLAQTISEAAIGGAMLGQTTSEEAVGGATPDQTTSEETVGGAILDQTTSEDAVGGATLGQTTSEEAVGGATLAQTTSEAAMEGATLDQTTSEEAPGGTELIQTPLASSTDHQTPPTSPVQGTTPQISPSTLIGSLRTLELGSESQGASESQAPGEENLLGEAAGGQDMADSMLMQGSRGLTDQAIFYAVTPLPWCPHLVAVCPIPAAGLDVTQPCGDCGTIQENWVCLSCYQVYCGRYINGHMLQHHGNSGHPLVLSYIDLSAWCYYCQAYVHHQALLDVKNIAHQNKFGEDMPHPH
In short: (§1)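 SH-SY5Y and Neuro-2a cells cotransfected 24 h with APP695/Tau P301L plasmids, treated 24 h at 1 µM (ACY-1215 reference). 30 µg lysate immunoprecipitated overnight at 4 °C with anti-HDAC6 or anti-acetyl-lysine antibodies plus protein A/G beads, run on 8% SDS-PAGE, probed for Hsp90; Hsp70 by immunoblot. Three independent experiments.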

[2] = biological target: T1, Protein deacetylase HDAC6 (Homo sapiens); assay: Inhibition of HDAC6 binding to HSP90 in human SH-SY5Y cells transfected with pCAX FLAG APP and pRK5-EGFP-Tau P301L plasmids at 1 uM after 24 hrs by coimmunoprecipitation analysis; format: cell-based; in short: as §1
[3] = biological target: T1, Protein deacetylase HDAC6 (Homo sapiens); assay: Inhibition of HDAC6 in human SH-SY5Y cells transfected with pCAX FLAG APP and pRK5-EGFP-Tau P301L plasmids assessed as increase in coimmunoprecipitation of ubiquitin with phosphorylated tau at Ser396 residue at 1 uM after 24 hrs; format: cell-based
In short: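 In APP695/Tau P301L-cotransfected SH-SY5Y cells treated 24 h at 1 µM, lysates (30 µg) were immunoprecipitated with anti-ubiquitin antibody and protein A/G beads overnight at 4 °C, then immunoblotted for phospho-tau Ser396 after 8% SDS-PAGE.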

[4] = Ratio of drug level in brain to plasma in Sprague-Dawley rat at 50 mg/kg, po after 1 hr; format: ADME, organism-based; settings: read-out: BPR
Mus musculus = assay: Toxicity in Balb/c mouse assessed as increase in body weight at 100 to 1000 mg/kg/day, ip administered for 6 days followed by 1 week recovery; format: organism-based; settings: in vivo
In short: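 Male Balb/c mice given 100, 500 or 1000 mg/kg/day i.p. for 6 days, then 1 week recovery; six vehicle-injected mice as controls. Body weight and survival recorded daily.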

Compound: COc1ccc(C(=O)c2ccc3c(ccn3Cc3ccc(C(=O)NO)cc3)c2)cc1
- inhibition [1]: Active
- inhibition [2]: Active
- inhibition [3]: Active
- Kp at 1 h [4]: 1.19
- Activity (Mus musculus): Non-Toxic
